# Source: PubChem BioAssay
# MrgX1 antagonist: blocks BAM8-22 activation of human MrgX1 receptor | B-score at 10 µM | actives 1.3% (n = 310,000) | MRGX1-HEK293 calcium flux, Fluo-4, BAM8-22 antagonism; hits give low values | AID 588676 | Q96LB2;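 active = calcium-response B-score plate-corrected more than 3 library SD below zero, starting fluorescence within 5 deviations, no agonist response on first addition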;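 note: peak minus trough fluorescence over baseline after final BAM8-22 challenge near maximal dose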
# Target sequence (Q96LB2 whole entry, looked up): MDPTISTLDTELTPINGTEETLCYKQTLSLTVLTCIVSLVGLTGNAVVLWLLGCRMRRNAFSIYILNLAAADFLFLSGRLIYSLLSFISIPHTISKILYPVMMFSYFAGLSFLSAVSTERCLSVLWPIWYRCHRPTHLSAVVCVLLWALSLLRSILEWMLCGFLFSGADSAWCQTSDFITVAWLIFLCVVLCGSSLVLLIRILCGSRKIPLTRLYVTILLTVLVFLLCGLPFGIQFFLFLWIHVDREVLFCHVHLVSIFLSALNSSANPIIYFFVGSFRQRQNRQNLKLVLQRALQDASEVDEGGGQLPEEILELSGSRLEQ
# RGS4 act: RGS4 potentiation or activation; HEK293 M3R/inducible RGS4, carbachol calcium flux Fluo4; hits give low values; B-score at 10 µM; actives 0.92% (n = 310,000);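 active = B-score of the integrated calcium signal more than 4 SD below the library mean, with starting fluorescence not abnormally high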;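 note: negative B-score means reduced calcium response which marks RGS4 activation or potentiation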
#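 Material: M3R-expressing HEK293 line, RGS4 induced by doxycycline | Schedule: Overnight RGS4 induction, 30 min dye load 37 °C, 20 min compound RT | Measured by: Fluo4 fluorescence kinetic imaging of calcium | Read-out: Integrated calcium ratio converted to B score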
# MrgX1 agonist: human MrgX1 receptor agonism, primary screen; AID 588627; Q96LB2; MrgX1-HEK293 cells, Fluo-4 calcium fluorescence, agonist mode; hits give high values; B-score at 10 µM; actives 0.44% (n = 310,000);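 active = calcium response B-score plate-corrected fluorescence ratio at least 3 library SD, with starting fluorescence B-score inside 5 SD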
#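 Assay system: stable human MrgX1 HEK293 cell line. Quantity: 15,000 cells per well. Schedule: cells plated overnight, dye loaded 0.5 h 37 °C, 0.5 h room temperature. Detection: Fluo-4 NW calcium-flux fluorescence, kinetic read. Read-out basis: peak-minus-minimum fluorescence over baseline, converted to B scores. Control set: positive and negative control wells on each plate.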
# MrgX1 PAM: human MrgX1 positive allosteric modulation, primary screen; MrgX1-HEK293, Fluo-4 calcium flux, FDSS; hits give high values; Q96LB2; actives 0.63% (n = 310,000); B-score at 10 µM;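 active = plate-corrected calcium response at least 3 library SD above typical, normal starting fluorescence, not activating the receptor alone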;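 note: compound read alongside a low EC10 to EC30 dose of BAM8-22 agonist; peak minus trough fluorescence over baseline measured at the second addition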
# RGS4 block: inhibitors of human RGS4. P49798. HEK293 M3R/RGS4 inducible, Fluo-4 calcium flux; hits give high values; triggered by carbachol at its EC20. B-score at 10 µM. actives 0.45% (n = 310,000). AID 463165;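 active = B-score, a plate-corrected calcium signal, over three deviations above library mean, with baseline fluorescence within five deviations of library mean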;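 note: RGS4 expression induced by doxycycline in cells with stable M3 receptor; B-score is computed from the integrated fluorescence ratio over baseline after carbachol; higher B-score means a larger calcium signal and so more RGS4 inhibition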
# Target sequence (P49798 whole entry, looked up): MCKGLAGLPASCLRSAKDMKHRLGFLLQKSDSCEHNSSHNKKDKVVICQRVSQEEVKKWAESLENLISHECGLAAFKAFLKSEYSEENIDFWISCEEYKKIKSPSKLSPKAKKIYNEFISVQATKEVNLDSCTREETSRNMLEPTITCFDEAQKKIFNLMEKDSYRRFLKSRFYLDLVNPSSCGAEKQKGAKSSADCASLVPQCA
# RGS4 activ val: RGS4 activation, validation assay; inhibition, % at 10 µM; HEK293 M3R/RGS4 inducible, carbachol calcium flux Fluo4; actives 89% (n = 1,100); shares compounds with RGS4 act; AID 602282;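 active = inhibition above 3 SD of the buffer control wells, cut at about 41% in these data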;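 note: signal is the integrated peak-minus-minimum Fluo4 fluorescence over baseline ratio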
# M3R Ca counter: counter-screen for RGS4 activators: effect in non-induced cells. shares compounds with RGS4 act. HEK293 M3R non-induced RGS4, Fluo4 calcium flux; after carbachol challenge at its EC90. inhibition, % at 10 µM. actives 82% (n = 1,100);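 active = inhibition exceeding 3 SD of buffer-only control wells, cut at about 26% in these data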;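 note: percent drop in integrated peak-minus-baseline over baseline Fluo4 ratio after carbachol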
# MrgX1 ag confirm: confirmation of human MrgX1 receptor agonists; shares compounds with MrgX1 agonist; MrgX1-HEK293, Fluo-4 calcium fluorescence, FDSS; activation, % at 10 µM; actives 78% (n = 600); AID 602412;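 active = calcium signal rise, corrected for plate position, at least 3 library SD high, with starting brightness within 5 such deviations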
# MrgX1 antag conf: confirmation of human MrgX1 receptor antagonists | AID 602420 | remaining BAM8-22 calcium response % of control (hits give low values), % at 10 µM | shares compounds with MrgX1 antagonist | MrgX1-HEK293, BAM8-22 calcium flux, Fluo-4; hits give low values | actives 19% (n = 2,300);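 active = remaining agonist calcium response no higher than 100% minus 3 SD of agonist-only control wells, with starting fluorescence near control levels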;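 note: agonist BAM8-22 given at a near maximal EC90 to ECmax level; peak minus minimum fluorescence divided by baseline after agonist addition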
# HEK293 Ca flux: MrgX1 antagonist counter-screen hit in parental HEK293 cells | AID 624111 | actives 2% (n = 4,000) | fluorescence ratio F(max-min)/F0 at 10 µM | Fluo-4 calcium fluorescence, FDSS | shares compounds with MrgX1 antagonist;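 active = duplicate-averaged calcium fluorescence ratio at least three times the standard deviation of buffer wells, a nonspecific response in parental cells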
# HEK293 Ca counter: counter-screen for MrgX1 allosteric activators: effect in parental HEK293 cells; actives 0.4% (n = 4,000); shares compounds with MrgX1 antagonist; fluorescence ratio F(max-min)/F0 at 10 µM; parental HEK293 calcium flux, Fluo-4 fluorescence ratio; hits give high values;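 active = calcium fluorescence ratio, averaged over duplicates, at least 3 SD of the buffer-well ratio, meaning a nonspecific response in receptor-free cells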;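 note: untransfected parental HEK293 lacking MrgX1 used as counterscreen for MrgX1 allosteric activators; fluorescence change taken during the second addition on a kinetic imager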
# HEK293 Ca cntr2: MrgX1 activator counter-screen hit in parental HEK293 cells; fluorescence ratio F(max-min)/F0 at 10 µM; Fluo-4 calcium fluorescence (FDSS); hits give high values; AID 624115; shares compounds with MrgX1 antagonist; actives 8.7% (n = 4,000);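 active = calcium fluorescence ratio at least three times the spread of buffer wells, meaning a non-specific response in parental cells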
# Hits are given with their value; n = inactive; x = no result shown. Only some compounds are listed: those with a hit (about 3.5% of all), similar ones and a draw of the others.
SMILES,MrgX1 antagonist,RGS4 act,MrgX1 agonist,MrgX1 PAM,RGS4 block,RGS4 activ val,M3R Ca counter,HEK293 Ca flux,HEK293 Ca counter,HEK293 Ca cntr2,others
CCOC(=O)C1=C(Cc2ccc(F)cc2)C(=O)c2ccccc2C1=O,n,-9.06,108,n,n,89.0,45.8,n,n,54,MrgX1 ag confirm=162.9%
COc1cccc(-c2csc(N3CCN(C(=O)Nc4ccc(Cl)cc4)CC3)n2)c1,-6.09,-8.42,n,n,n,87.0,55.8,n,n,n,MrgX1 antag conf=74.5%
CCOC(=O)Cc1csc(NC(=O)c2sc3nc4c(C)cc(C)cc4cc3c2N)n1,-9.24,-8.6,n,n,n,83.5,63.3,n,n,n,MrgX1 antag conf=n
Cc1cc(-c2cccs2)c2c(N)c(C(=O)c3ccc4c(c3)OCO4)sc2n1,-8.28,-7.94,n,n,n,93.0,96.3,0.653,n,n,MrgX1 antag conf=n
CCN(CC)CCCNC(=O)c1cc2c(Cl)nc3ccccc3c2s1,n,-7.7,n,n,n,68,84,x,x,x,
Cc1ccccc1-n1c2nc(=O)n(C)c(=O)c-2cc2ccccc21,n,n,n,n,n,x,x,x,x,x,
COc1ccc(C(=O)Nc2ccc3c(c2)nc(CCNC(=O)c2ccco2)n3C)cc1,n,n,n,n,n,x,x,x,x,x,
COc1ccc(CN2CCc3ccc(NC(=O)CCc4ccccc4OC)cc3C2)c(O)c1,n,-9.28,n,n,n,90.5,71.3,x,x,x,
COc1ccc(-c2ccc3oc(-c4ccc(OC)cc4)c(C#CCO)c3c2)cc1,n,n,n,n,n,x,x,x,x,x,
COC(=O)c1ccc(CNC(=O)CSc2nc3sc(C)c(C)c3c(=O)n2C)o1,n,-8.2,n,n,n,50,n,x,x,x,
O=S(=O)(Nc1cc2nc3ccccc3nc2n1Cc1ccccc1)c1ccc(Cl)cc1,n,-14.3,44.6,n,n,94.0,88.3,0.037,n,n,MrgX1 ag confirm=n
CCCCOc1ccc(C(O)C(CN2CCCCC2)c2ccccc2)cc1 (stereo not given),n,-7.6,n,n,n,58,84,x,x,x,
O=C(CSc1nccc2ccccc12)N1CCN(c2ccccn2)CC1,n,n,n,n,n,x,x,x,x,x,
COc1cc(OC)c(C=O)c(OC(=O)N2CCOCC2)c1,n,n,n,n,n,x,x,x,x,x,
Cc1cc(N2CCCCC2)nc2ccc(NC(=O)c3ccc(Br)o3)cc12,-6.88,-7.73,n,n,n,71.5,83.8,n,n,n,MrgX1 antag conf=n
CC(=O)OCCCNc1cc(Sc2ccc(C)cc2)c2nonc2c1[N+](=O)[O-],n,n,n,n,n,x,x,x,x,x,
COc1ccc(-c2csc(NC(=O)CSc3nc4ccccc4c(=O)[nH]3)n2)cc1,n,n,n,n,n,x,x,x,x,x,
COc1ccccc1OCC(=O)Nc1cccc(-c2nnc(-c3ccco3)o2)c1,n,-8.1,n,n,n,78,28,x,x,x,
CNS(=O)(=O)c1cccc(C(=O)OCc2cc(=O)oc3c(C)c(O)ccc23)c1,-9.44,-8.18,n,n,n,85.0,70.3,n,n,n,MrgX1 antag conf=54.1%
Cc1cnc(NC(=O)C2CCC(C(C)(C)C)CC2)s1 (stereo not given),n,n,n,n,n,x,x,x,x,x,
CCN(CC)CCOC(=O)c1c(C)oc2ccc(OC)cc12,-5.17,-7.83,n,n,n,67.0,83.8,n,n,n,MrgX1 antag conf=n
COc1cc(CN2CCC(n3nccc3NC(=O)CCCc3ccccc3)CC2)ccc1F,n,n,n,n,n,x,x,x,x,x,
[2H]c1c([2H])c([2H])c(C(=O)c2sc(N3CCCCCC3)nc2-c2ccccc2)c([2H])c1[2H],n,-8.3,n,n,n,92,61,x,x,x,
CCCCN(CCCC)S(=O)(=O)c1ccc(NC(=O)c2ccc([N+](=O)[O-])cc2Cl)cc1,n,-11,n,n,n,86,60,x,x,x,
CC(=O)NC(C)c1nc2ccccc2n1CC(=O)NC(C)CCc1ccccc1 (stereo not given),n,n,n,n,n,x,x,x,x,x,
SMILES,MrgX1 antagonist,RGS4 act,MrgX1 agonist,MrgX1 PAM,RGS4 block,RGS4 activ val,M3R Ca counter,HEK293 Ca flux,HEK293 Ca counter,HEK293 Ca cntr2,others
COC(=O)c1ccc(CN2CCCC(CCC(=O)NCc3ccc(C)o3)C2)cc1 (stereo not given),n,-9,n,n,n,88,71,x,x,x,
CCOC(=O)Cc1csc(NS(=O)(=O)c2ccc3ccccc3c2)n1,n,n,n,n,n,x,x,x,x,x,
O=S(=O)(Nc1c(O)ccc2ccccc12)c1cccc2ccccc12,n,n,n,n,n,x,x,x,x,x,
O=C(CSc1nnnn1-c1ccc(F)cc1)NCc1cccs1,n,n,n,n,n,x,x,x,x,x,
COc1cccc(N2CCN(c3ncnc4c3[nH]c3ccccc34)CC2C)c1 (stereo not given),-14.6,-9.04,n,n,n,94.0,82.8,n,n,n,MrgX1 antag conf=4.6%
O=C(c1cc(C2CC2)on1)N1CCN(c2ccc(F)cc2)CC1,n,n,n,n,n,x,x,x,x,x,
O=[N+]([O-])c1cccc(/C=C/C=N/Nc2nc(N3CCCCC3)nc(N3CCCCC3)n2)c1,n,n,n,n,n,x,x,x,x,x,
CC(C)c1ccc(/C=N/NC(=O)c2cccc(Cl)c2)cc1,n,n,n,n,n,x,x,x,x,x,
CC1CCN(CC(=O)Nc2ccccc2-c2ccccc2)CC1,n,-9.1,n,n,n,92,61,x,x,x,
Cc1cccc(C(=O)OCC(=O)Nc2c(C)nn(-c3ccccc3)c2C)c1O,n,n,n,n,n,x,x,x,x,x,
CN(C)S(=O)(=O)c1cccc(C(=O)Nc2ccc(S(=O)(=O)N3CCCC3)cc2)c1,n,-7.9,n,n,n,70,84,x,x,x,
CNCCCCOc1ccccc1-c1ccccc1,n,-8.8,n,n,n,85,84,x,x,x,
CS(=O)(=O)c1sc(C#N)c2c1C(=O)CC(c1ccccc1)C2 (stereo not given),n,-9.02,36.6,n,n,53.0,n,n,n,52.8,MrgX1 ag confirm=257.0%
NS(=O)(=O)c1ccc(CCNC(=O)NC23CC4CC(CC(C4)C2)C3)cc1,n,n,n,n,n,x,x,x,x,x,
